Experimental data from ChEMBL document CHEMBL1147961, “Synthesis and biological evaluation of new 6-s-cis locked 1,2,25-trihydroxyprevitamin D3 analogues” (2007).

Columns and labels:
[1] = system: MCF7; assay: Antiproliferative activity against human MCF7 cells after 72 hrs relative to 1-alpha,25-(OH)2-D3; assay type: functional
Procedure, shortened: (§1)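 MCF-7 breast cancer cells (ATCC) incubated 72 h with a range of concentrations of analogues, reference 1α,25-(OH)2-D3 or vehicle. Proliferation read as [3H]thymidine incorporation.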

[2] = biological target: T1, Vitamin D3 receptor (Sus scrofa) (UniProt A3RGC1); assay: Displacement of [3H]1-alpha,25-(OH)2-D3 from VDR in pig intestinal mucosa relative to 1-alpha,25-(OH)2-D3; assay type: tissue-based
T1 sequence (whole entry): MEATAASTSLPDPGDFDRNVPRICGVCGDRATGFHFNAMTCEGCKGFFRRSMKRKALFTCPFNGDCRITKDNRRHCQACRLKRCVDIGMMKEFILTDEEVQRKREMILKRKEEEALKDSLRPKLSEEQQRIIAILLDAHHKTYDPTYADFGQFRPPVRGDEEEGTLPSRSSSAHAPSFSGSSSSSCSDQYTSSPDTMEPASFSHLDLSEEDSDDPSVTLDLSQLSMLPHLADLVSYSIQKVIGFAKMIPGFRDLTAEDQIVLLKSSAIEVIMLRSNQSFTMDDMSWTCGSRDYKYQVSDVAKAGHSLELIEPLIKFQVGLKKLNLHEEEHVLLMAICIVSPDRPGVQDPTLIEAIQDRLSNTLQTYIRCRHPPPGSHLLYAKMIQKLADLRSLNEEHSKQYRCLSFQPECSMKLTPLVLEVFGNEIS
Procedure, shortened: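 Competitive binding using high-speed supernatant of intestinal mucosa homogenates from normal pigs, competing against [3H]-1α,25-(OH)2-D3. Relative affinity taken from the concentration displacing 50% of tracer, with 1α,25-(OH)2-D3 set at 100%.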

[3] = biological target: T2, Vitamin D-binding protein (Homo sapiens) (UniProt P02774); assay: Binding affinity to human DBP relative to 1-alpha,25-(OH)2-D3
T2 sequence (whole entry): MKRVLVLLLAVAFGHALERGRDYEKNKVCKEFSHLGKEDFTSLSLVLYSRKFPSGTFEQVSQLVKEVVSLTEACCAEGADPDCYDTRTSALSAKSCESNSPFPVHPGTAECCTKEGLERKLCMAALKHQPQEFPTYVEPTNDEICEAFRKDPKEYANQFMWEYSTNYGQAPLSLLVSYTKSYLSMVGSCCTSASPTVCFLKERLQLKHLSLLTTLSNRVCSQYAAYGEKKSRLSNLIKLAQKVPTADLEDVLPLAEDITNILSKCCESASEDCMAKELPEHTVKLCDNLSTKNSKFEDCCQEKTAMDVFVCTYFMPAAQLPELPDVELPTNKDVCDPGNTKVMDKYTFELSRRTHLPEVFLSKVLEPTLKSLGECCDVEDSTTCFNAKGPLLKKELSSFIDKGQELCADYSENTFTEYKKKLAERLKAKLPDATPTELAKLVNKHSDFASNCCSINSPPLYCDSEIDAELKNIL

[4] = system: MCF7; assay: Antiproliferative activity against human MCF7 cells at 1 uM after 72 hrs relative to 1-alpha,25-(OH)2-D3; assay type: functional; conditions: MCF7, 72 h; procedure, shortened: as §1

Activity [2] [%] | Activity [3] [%] | Structure (SMILES) | Activity [1] [%] | inhibition at 1 µM [4] [%]
0.2 | 4 | C[C@H](CCCC(C)(C)O)[C@H]1CC[C@H]2C(/C=C\C3=C[C@@H](O)[C@@H](O)[C@H](O)C3)=CCC[C@]12C | 2 | 
< 0.1 | 7 | C[C@H](CCCC(C)(C)O)[C@H]1CC[C@H]2C(/C=C\C3=C[C@@H](O)[C@@H](O)[C@@H](O)C3)=CCC[C@]12C | 0 | 
< 0.1 | 2 | C[C@H](CCCC(C)(C)O)[C@H]1CC[C@H]2C(/C=C\C3=C[C@H](O)[C@@H](O)[C@H](O)C3)=CCC[C@]12C | 0 | 
2 | 8 | C[C@H](CCCC(C)(C)O)[C@H]1CC[C@H]2C(/C=C\C3=C[C@@H](O)[C@H](O)[C@H](O)C3)=CCC[C@]12C | 6 | 70
